In ChEMBL document CHEMBL1126572, “Synthesis and pharmacological activity of a series of dihydro-1H-pyrrolo[1,2-a]imidazole-2,5(3H,6H)-diones, a novel class of potent cognition enhancers” (J Med Chem, 1993):

What was measured:
Rattus norvegicus [1] = assay: Percent reversal of scopolamine-induced amnesia rat following 10 mg/kg i.p.; type: functional; conditions: route intraperitoneal
Outline: (§1)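 Male Wistar rats, 200–220 g, acclimatised ≥1 week; one-trial step-through passive avoidance in two-compartment box with electrifiable grid floor. Scopolamine hydrobromide 0.66 mg/kg sc 60 min before learning, test compound or vehicle 30 min before scopolamine; 45 rats per experiment split into saline, scopolamine and treated groups. % amnesia reversal computed from group retention; Fisher's exact test versus scopolamine group.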

Rattus norvegicus [2] = assay: Percent reversal of scopolamine-induced amnesia rat at 0.1 mg/kg ip; type: functional; conditions: route intraperitoneal; outline: as §1
Rattus norvegicus [3] = assay: Percent reversal of scopolamine-induced amnesia rat following 1.0 mg/kg i.p.; type: functional; conditions: route intraperitoneal; outline: as §1
Rattus norvegicus [4] = assay: Percent reversal of scopolamine-induced amnesia rat at 0.3 mg/kg ip; type: functional; conditions: route intraperitoneal; outline: as §1
Rattus norvegicus [5] = assay: Percent reversal of scopolamine-induced amnesia rat at 1.0 mg/kg po; type: functional; outline: as §1
Rattus norvegicus [6] = assay: Percent reversal of scopolamine-induced amnesia rat at 10 mg/kg po; type: functional; outline: as §1
Rattus norvegicus [7] = assay: Percent reversal of scopolamine-induced amnesia rat at 30 mg/kg po; type: functional; outline: as §1
Rattus norvegicus [8] = assay: Tested for efficiency in responding in radial maze test in rat on the day after treatment at 1 mg/kg sc along with Scopolamine at 50 ug/kg sc; type: functional; conditions: route subcutaneous
Rattus norvegicus [9] = assay: Tested for running time in radial maze test in rat on the day before treatment at 1 mg/kg sc along with Scopolamine at 50 ug/kg sc; type: functional; conditions: route subcutaneous
Outline: (§2)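 Eight-arm radial maze in male Wistar rats (2 months old, 250 g) held at 80-85% body weight and trained to ≤9 choices for 3 consecutive days. Scopolamine was given sc 60 min pre-test and the drug sc in isotonic saline 90 min pre-test. Position was video-tracked. Mean running time (s) was total task time divided by number of choices.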

Rattus norvegicus [10] = assay: Tested for running time in radial maze test in rat on the day of treatment at 1 mg/kg sc along with Scopolamine at 50 ug/kg sc; type: functional; conditions: route subcutaneous; outline: as §2
Rattus norvegicus [11] = assay: Tested for efficiency in responding in radial maze test in rat on the day of treatment at 1 mg/kg sc along with Scopolamine at 50 ug/kg sc; type: functional; conditions: route subcutaneous
Outline: (§3)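 Male Wistar rats (2 months old, 250 g), food-restricted to 80-85% body weight, were trained daily in an eight-arm radial maze to criterion (≤9 choices on 3 consecutive days). Scopolamine was given sc 60 min before testing and the test drug sc in saline 90 min before. Treatments were ≥3 days apart with retraining. Efficiency was scored as 8/total choices × 100.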

Rattus norvegicus [12] = assay: Tested for efficiency in responding in radial maze test in rat on the day before treatment at 1 mg/kg sc along with Scopolamine at 50 ug/kg sc; type: functional; conditions: route subcutaneous; outline: as §3
Rattus norvegicus [13] = assay: Tested for running time in radial maze test in rat on the day after treatment at 1 mg/kg sc along with Scopolamine at 50 ug/kg sc; type: functional; conditions: route subcutaneous; outline: as §2
[14] = Basicity was assessed from pKB; type: ADME
Rattus norvegicus [15] = assay: Percent reversal of scopolamine-induced amnesia rat at 0.3 mg/kg po; type: functional; outline: as §1
Rattus norvegicus [16] = assay: Tested for running time in radial maze test in rats on the day of treatment at 1 mg/kg sc along with Scopolamine at 50 ug/kg sc; type: functional; conditions: route subcutaneous
Outline: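 Male Wistar rats (2 months, 250 g) food-restricted to 80–85% body weight, trained in eight-arm radial maze to criterion (≤9 choices, 3 consecutive days). Scopolamine 50 μg/kg sc 60 min and compound (saline, 2 mL/kg) 90 min before test; mean running time = total running time/total choices, video-tracked; compared with performance on days before and after treatment.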

`O=C1NC2CCC(=O)N2[C@@H]1Cc1ccccc1` (stereo partly drawn) gave a Reversal (Rattus norvegicus [1]) of 0%, a Reversal (Rattus norvegicus [2]) of 15% and a Reversal (Rattus norvegicus [3]) of 19%. For the same molecule, the Reversal (Rattus norvegicus [4]) was 42%.

Work on `CCOC(=O)C12CCC(=O)N1CC(=O)N2` (stereo not drawn) yielded a Reversal (Rattus norvegicus [1]) of 62%, a Reversal (Rattus norvegicus [5]) of 0% and a Reversal (Rattus norvegicus [3]) of 25%. It also gave a Reversal (Rattus norvegicus [6]) of 0%.

In the case of `O=C1NC2CCC(=O)N2C1CO` (stereo not drawn), the Reversal (Rattus norvegicus [5]) is reported as 0%, the Reversal (Rattus norvegicus [2]) is reported as 3% and the Reversal (Rattus norvegicus [7]) is reported as 0%. It also gave a Reversal (Rattus norvegicus [3]) of 38%, a Reversal (Rattus norvegicus [4]) of 30% and a Reversal (Rattus norvegicus [6]) of 42%.

With `CC1C(=O)NC2CCC(=O)N21` (racemic) the Reversal (Rattus norvegicus [1]) was 38%, the Reversal (Rattus norvegicus [5]) was 9% and the Reversal (Rattus norvegicus [3]) was 38%. For the same molecule, the Reversal (Rattus norvegicus [6]) was 33%.

`O=C1CN2C(=O)CCCC2N1` (stereo not drawn) showed a Reversal (Rattus norvegicus [1]) of 27%, a Reversal (Rattus norvegicus [5]) of 0% and a Reversal (Rattus norvegicus [3]) of 27%. It also gave a Reversal (Rattus norvegicus [6]) of 0%.

`CC12CCC(=O)N1CC(=O)N2` (stereo not drawn) showed a Reversal (Rattus norvegicus [1]) of 46%, a Reversal (Rattus norvegicus [7]) of 26% and a Reversal (Rattus norvegicus [3]) of 40%. It also gave a Reversal (Rattus norvegicus [4]) of 0% and a Reversal (Rattus norvegicus [6]) of 0%.

`C[C@H]1C(=O)NC2CCC(=O)N21` (stereo partly drawn) gave a Reversal (Rattus norvegicus [1]) of 3%, a Reversal (Rattus norvegicus [3]) of 52% and a Reversal (Rattus norvegicus [4]) of 0%.

With `CN1[C@@H]2C[C@@H](OC(=O)[C@H](CO)c3ccccc3)C[C@H]1[C@@H]1O[C@@H]12` [SCOPOLAMINE] the Efficiency (Rattus norvegicus [8]) was 83.9%, the Time (Rattus norvegicus [9]) was 14.3 s and the Time (Rattus norvegicus [10]) was 34.6 s. It also gave an Efficiency (Rattus norvegicus [11]) of 63.9%, an Efficiency (Rattus norvegicus [12]) of 87.3% and a Time (Rattus norvegicus [13]) of 19.6 s.

With `CC1C(=O)NC2(C)CCC(=O)N12` (racemic) the Reversal (Rattus norvegicus [1]; 10 mg/kg) was 0%, the Reversal (Rattus norvegicus [5]; 1 mg/kg) was 17% and the Reversal (Rattus norvegicus [3]; 1 mg/kg) was 38%. It also gave a Reversal (Rattus norvegicus [4]; 0.3 mg/kg) of 30% and a Reversal (Rattus norvegicus [6]; 10 mg/kg) of 42%.

For `CCOC(=O)CN1C(=O)CN2C(=O)CCC12` (stereo not drawn), the Reversal (Rattus norvegicus [1]) was 0% and the Reversal (Rattus norvegicus [3]) was 3%.

In the case of `CC(=O)N1C(=O)CN2C(=O)CCC21` (stereo not drawn), the Reversal (Rattus norvegicus [1]) is reported as 0% and the Reversal (Rattus norvegicus [3]) is reported as 0%.

For `NC(=O)CNCc1ccccc1`, the pKB [14] was 7.2.

In the case of `CC1C(=O)NC2(C)CCC(=O)N12` (stereo in doubt; 18 (S)), the Reversal (Rattus norvegicus [1]; 10 mg/kg) is reported as 44%, the Reversal (Rattus norvegicus [5]; 1 mg/kg) is reported as 21% and the Reversal (Rattus norvegicus [7]) is reported as 37%. The Reversal (Rattus norvegicus [3]; 1 mg/kg) was 65%, the Reversal (Rattus norvegicus [4]; 0.3 mg/kg) was 10% and the Reversal (Rattus norvegicus [6]; 10 mg/kg) was 26%.

Molecule `O=C1CN2C(=O)CCC2N1` (stereo not drawn) [DIMIRACETAM] has a Reversal (Rattus norvegicus [1]) of 70%, an Efficiency (Rattus norvegicus [8]) of 88.6% and a Time (Rattus norvegicus [9]) of 16.6 s. It also gave a Reversal (Rattus norvegicus [5]) of 75%, an Efficiency (Rattus norvegicus [11]) of 75.6% and an Efficiency (Rattus norvegicus [12]) of 96.3%. It also gave a Reversal (Rattus norvegicus [7]) of 40%, a Reversal (Rattus norvegicus [3]) of 68% and a Reversal (Rattus norvegicus [4]) of 16%. It also gave a Time (Rattus norvegicus [13]) of 19.6 s, a Reversal (Rattus norvegicus [15]) of 28% and a Reversal (Rattus norvegicus [6]) of 60%. It also gave a Time (Rattus norvegicus [16]) of 34.6 s.

For `CCN1C(=O)CN2C(=O)CCC12` (stereo not drawn), the Reversal (Rattus norvegicus [1]) was 0% and the Reversal (Rattus norvegicus [3]) was 0%.

`NC(=O)CN1C(=O)CN2C(=O)CCC12` (stereo not drawn) showed a Reversal (Rattus norvegicus [1]) of 62%, a Reversal (Rattus norvegicus [5]) of 0% and a Reversal (Rattus norvegicus [3]) of 49%. For the same molecule, the Reversal (Rattus norvegicus [6]) was 9%.

Molecule `NC(=O)CN1CC(O)CC1=O` (stereo not drawn) [OXIRACETAM] has a Reversal (Rattus norvegicus [1]) of 53%, a Reversal (Rattus norvegicus [7]) of 69% and a Reversal (Rattus norvegicus [3]) of 12%. It also gave a Reversal (Rattus norvegicus [6]) of 27%.

In the case of `O=C1CCC2N1CC(=O)N2C(=O)OCc1ccccc1` (stereo not drawn), the Reversal (Rattus norvegicus [1]) is reported as 12% and the Reversal (Rattus norvegicus [3]) is reported as 31%.

Work on `NC(=O)C12CCC(=O)N1CC(=O)N2` (stereo not drawn) yielded a Reversal (Rattus norvegicus [1]) of 38%, a Reversal (Rattus norvegicus [5]) of 0% and a Reversal (Rattus norvegicus [3]) of 62%. For the same molecule, the Reversal (Rattus norvegicus [4]) was 38% and the Reversal (Rattus norvegicus [6]) was 0%.

With `O=C1CN2C(=O)CCCCC2N1` (stereo not drawn) the Reversal (Rattus norvegicus [1]) was 12% and the Reversal (Rattus norvegicus [3]) was 22%.

With `O=C1NC2CCC(=O)N2[C@H]1Cc1ccccc1` (stereo partly drawn) the Reversal (Rattus norvegicus [1]) was 0%, the Reversal (Rattus norvegicus [5]) was 42% and the Reversal (Rattus norvegicus [2]) was 0%. The Reversal (Rattus norvegicus [7]) was 7%, the Reversal (Rattus norvegicus [3]) was 53% and the Reversal (Rattus norvegicus [4]) was 53%. For the same molecule, the Reversal (Rattus norvegicus [15]) was 0% and the Reversal (Rattus norvegicus [6]) was 0%.

`O=C1CN2C(=O)CCC2(C(=O)O)N1` (stereo not drawn) gave a Reversal (Rattus norvegicus [1]) of 53%, a Reversal (Rattus norvegicus [5]) of 1% and a Reversal (Rattus norvegicus [3]) of 14%. It also gave a Reversal (Rattus norvegicus [6]) of 33%.

`CC(C)CC1C(=O)NC2CCC(=O)N21` (stereo not drawn) showed a Reversal (Rattus norvegicus [1]) of 0% and a Reversal (Rattus norvegicus [3]) of 3%.
